Only a selection was taken, and hits are over-represented in it overall.
A1 apoptosis 2 – A1 inhibitors via caspase activation, primary screen, cell-based, luminescence, HTS, two replicates | MEF A1-2A-BIM cells, caspase-Glo luminescence, 3 h; percent of clofoctol response, DMSO zero | caspase activation, % (concentration not given with the values) | 24,000 tested, under 10 active | AID 2465, 2010; in the data active = caspase activation above about 5.9%
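system = A1-2A-BIM-expressing MEF cells | quantity = 2500 MEF cells/well | dosing = 50 nL compound per well, pinned | schedule = overnight cell settling, then 3 h compound exposure, 37 °C | signal = luminescence from DEVD-luciferin Caspase-Glo reagent, 1:1 in 50 mM HEPES, 1 h RT | read-out = Caspase-3/7 activation, seen as rise in luminescence signal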
T cruzi intra – inhibitors of intracellular Trypanosoma cruzi, primary screen, cell-based, plate reader, single point, set 2; intracellular Trypanosoma cruzi in host cells; activity score (inhibition), % at 5.01 µM; actives 4.9% (n = 22,000); AID 651903, 2012; in the data active = activity score above about 55%;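 also: parasites and compound incubated about four days before reading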
INS-1E ATP HTS – protection of INS-1E cells from cytokine death, primary screen, ATP luminescence, single point; AID 488910, 2010; actives 0.1% (n = 20,000); INS-1E cytokine-induced death, 48 h; normalised: neutral wells 0, positive control 100; protection from cytokine-induced ATP loss, % at 10 µM;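 active = mean replicate protection from cytokine-induced ATP loss at least 50% and at least 75% of replicates each reaching 50%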
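assay system = INS-1E rat insulinoma cells | amount = 8000 cells per well | medium = phenol-red-free RPMI with 5% fetal bovine serum | doses = one compound concentration, pin transfer | timing = 48 h cytokine plus compound treatment, 10 min reagent incubation | also added = IL-1β, TNF-α and IFN-γ cytokine mix | signal = CellTiter-Glo luminescence measuring cellular ATP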
Numbers stand for hits; i = inactive; nt = not tested or not shown.

SMILES	A1 apoptosis 2	T cruzi intra	INS-1E ATP HTS
C[C@H]1CN([C@@H](C)CO)C(=O)c2cccc(NC(=O)c3nc4ccccc4s3)c2O[C@@H]1CN(C)Cc1ccc2c(c1)OCO2	nt	59.1	i
COc1ccc(S(=O)(=O)N(C)C[C@@H]2Oc3ccc(NS(=O)(=O)c4ccc(C)cc4)cc3CC(=O)N([C@@H](C)CO)C[C@@H]2C)cc1	nt	i	i
CCCCCCC/C=N/NC(=O)CCCCC(=O)NO	i	i	i
Cc1ccc(S(=O)(=O)N(C)C[C@@H]2Oc3ccc(NS(=O)(=O)c4ccc(Cl)cc4)cc3C(=O)N([C@H](C)CO)C[C@@H]2C)cc1	i	i	i
O=C(NO)c1ccc(C(=O)N/N=C/c2ccc(I)cc2)cc1	i	i	i
C[C@H]1CN([C@@H](C)CO)C(=O)Cc2cc(NC(=O)Nc3cccc4ccccc34)ccc2O[C@H]1CN(C)Cc1ccccc1	i	68.8	i
C[C@@H]1CN([C@H](C)CO)C(=O)c2cccc(NC(=O)Nc3ccc(C(F)(F)F)cc3)c2O[C@@H]1CN(C)CC1CCCCC1	nt	i	i
COc1ccc(NC(=O)Nc2ccc3c(c2)CC(=O)N([C@@H](C)CO)C[C@@H](C)[C@H](CN(C)Cc2ccc(C(F)(F)F)cc2)O3)cc1	i	nt	nt
CC1(C)C[C@H]2C[C@H]3C(Br)=CC2(CO1)C(=O)[C@]31CO1	i	nt	nt
O=C(CCCCC(=O)N/N=C/C1=CCCCC1)NO	nt	i	i
C[C@@H]1CCCCO[C@@H](CN(C)Cc2ccc(Cl)c(Cl)c2)[C@@H](C)CN([C@H](C)CO)C(=O)c2cc(NS(=O)(=O)c3ccc(Cl)cc3)ccc2O1	i	72	i
C[C@H](CO)N1C[C@H](C)[C@@H](CN(C)Cc2ccc(-c3ccccc3)cc2)Oc2ccc(NS(=O)(=O)c3ccc(Cl)cc3)cc2C1=O	nt	i	i
Cc1ccc(S(=O)(=O)N(C)C[C@H]2Oc3c(NC(=O)c4nc5ccccc5s4)cccc3C(=O)N([C@H](C)CO)C[C@@H]2C)cc1	nt	88.9	i
C[C@@H]1CCCCO[C@@H](CN(C)C(=O)Nc2ccc(C(F)(F)F)cc2)[C@@H](C)CN([C@H](C)CO)C(=O)c2cc(NC(=O)Nc3ccc(C(F)(F)F)cc3)ccc2O1	nt	69	i
C[C@H](CO)N1C[C@H](C)[C@H](CN(C)C(=O)Nc2ccc3c(c2)OCO3)Oc2ncc(-c3cccc(F)c3)cc2C1=O	nt	i	nt
C[C@@H]1CCCCO[C@H](CN(C)Cc2ccc(C(F)(F)F)cc2)[C@@H](C)CN([C@H](C)CO)C(=O)c2cc(NC(=O)Nc3cccc4ccccc34)ccc2O1	nt	74	i
C[C@H]1CN([C@@H](C)CO)C(=O)Cc2cc(NC(=O)Nc3ccc(C(F)(F)F)cc3)ccc2O[C@H]1CN(C)Cc1ccc2c(c1)OCO2	nt	59.7	i
C[C@@H]1CN([C@@H](C)CO)C(=O)c2cc(NC(=O)Cc3cn(C)c4ccccc34)ccc2O[C@@H]1CN(C)Cc1ccc(Cl)c(Cl)c1	i	i	i
CCCCCCC/C=N/NC(=O)CCCCCCC(=O)OC	i	i	i
C[C@@H]1CN([C@H](C)CO)C(=O)Cc2cc(NC(=O)Nc3ccc(F)cc3)ccc2O[C@H]1CN(C)Cc1ccc2c(c1)OCO2	i	i	i
CN(CCO)c1ccc(/C=N/NC(=O)c2cccc(C(=O)NO)c2)cc1	i	i	i
O=C1O[C@@H](c2ccccc2)[C@@H](c2ccccc2)N2[C@@H](c3ccccc3OCCO)[C@]3(C(=O)Nc4ccc(C#CCCO)cc43)[C@@H](C(=O)Nc3nc4ccccc4s3)[C@H]12	i	nt	nt
O=C(CCCCC(=O)N/N=C/c1cccnc1Br)NO	i	nt	nt
Cc1cc(C(=O)Nc2cccc3c2O[C@H](CN(C)Cc2ccc(C(F)(F)F)cc2)[C@@H](C)CN([C@H](C)CO)C3=O)n(C)n1	i	69	i
COc1ccc(/C=N\NC(=O)c2ccccc2O)c(O)c1	nt	i	i
SMILES	A1 apoptosis 2	T cruzi intra	INS-1E ATP HTS
C[C@@H]1CN([C@@H](C)CO)C(=O)Cc2cc(NS(=O)(=O)c3ccc(F)cc3)ccc2O[C@@H]1CN(C)Cc1ccc(-c2ccccc2)cc1	i	63	i
C[C@@H]1CN([C@H](C)CO)C(=O)c2cccc(NC(=O)Nc3cccc4ccccc34)c2O[C@H]1CN(C)C(=O)Nc1ccccc1	nt	i	i
COc1ccc(S(=O)(=O)Nc2ccc3c(c2)CC(=O)N([C@H](C)CO)C[C@@H](C)[C@@H](CN(C)S(=O)(=O)c2ccccc2)O3)cc1	i	74.2	i
C[C@@H]1CN([C@@H](C)CO)C(=O)c2cccc(NC(=O)Nc3ccc(C(F)(F)F)cc3)c2O[C@@H]1CN(C)CC1CCCCC1	i	78	i
C[C@H](CO)N1C[C@H](C)[C@H](CN(C)Cc2ccccc2)Oc2c(NC(=O)c3nc4ccccc4s3)cccc2C1=O	i	i	i
O=C(N/N=C/c1c(O)cc(O)cc1O)c1ccccc1O	i	i	i
CC(C)(C)OC(=O)NC1(/C=N/NC(=O)c2ccccc2O)CCCC1	nt	i	i
O=C(NO)c1ccc(C(=O)N/N=C/c2ccncc2Br)cc1	i	i	i
C[C@H](CO)N1C[C@H](C)[C@H](CN(C)Cc2ccccc2)Oc2ccc(NS(=O)(=O)c3cn(C)cn3)cc2C1=O	i	i	nt
COC(=O)CCCCCCC(=O)N/N=C/c1ccccc1Br	nt	i	i
C[C@H](CO)N1C[C@H](C)[C@H](CN(C)Cc2ccc(Oc3ccccc3)cc2)Oc2ccc(NC(=O)Nc3ccc(C(F)(F)F)cc3)cc2C1=O	nt	63	nt
COc1ccc(S(=O)(=O)Nc2ccc3c(c2)C(=O)N([C@H](C)CO)C[C@H](C)[C@H](CN(C)Cc2ccc(C(=O)Nc4ccccc4N)cc2)OCCCC[C@@H](C)O3)cc1	i	i	i
C[C@H]1CN([C@@H](C)CO)C(=O)c2cc(NC(=O)Nc3ccc(C(F)(F)F)cc3)ccc2O[C@@H]1CN(C)C(=O)Nc1ccc(F)cc1	i	i	i
COC(=O)CCCCCCC(=O)N/N=C/C[C@H](C)CCC=C(C)C	i	i	i
C[C@H](CO)N1C[C@H](C)[C@H](CN(C)Cc2ccc(-c3ccccc3)cc2)Oc2c(NS(=O)(=O)c3ccc(F)cc3)cccc2C1=O	i	58	i
O=C(NO)c1ccc(C(=O)N/N=C/c2ccc(F)c(Oc3ccccc3)c2)cc1	i	i	i
COC(=O)CCCCCCC(=O)NN=C1CCCCCC1	i	i	i
Cc1ccc(S(=O)(=O)N(C)C[C@@H]2Oc3c(NS(=O)(=O)c4ccc(Cl)cc4)cccc3C(=O)N([C@H](C)CO)C[C@H]2C)cc1	i	i	i
C[C@@H]1CN([C@@H](C)CO)C(=O)Cc2cc(NC(=O)Nc3cccc4ccccc34)ccc2O[C@@H]1CN(C)Cc1ccccc1	nt	66.8	i

Bioassay records deposited in PubChem BioAssay by Broad Institute.
